According to ChEMBL document CHEMBL4038332, “Substituted N-Phenyl-5-(2-(phenylamino)thiazol-4-yl)isoxazole-3-carboxamides Are Valuable Antitubercular Candidates that Evade Innate Efflux Machinery” (J Med Chem, 2017):
Converted amounts (≈) assume the structure as drawn.

Columns and labels:
Format in all cases: functional
[1] = system: Mycobacterium tuberculosis; assay: Antimycobacterial activity against patient derived extreme drug resistance Mycobacterium tuberculosis isolate 3 incubated for 7 days by MTT-based broth microdilution assay; settings: isolate 3, 168 h
Method in brief: (§1)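 Drug-resistant clinical isolates from Lisbon patients (2008–2009) grown in MB7H9 + 10% OADC at 37 °C to OD600 0.8, diluted to ~10^5 cells/mL; equal volume added to 2-fold serial compound dilutions. Plates sealed, 7 days at 37 °C, then MTT to final 2.5% overnight; MIC = lowest concentration with no colour change; triplicate.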

[2] = system: Mycobacterium tuberculosis; assay: Antimycobacterial activity against patient derived INH/RIF resistance Mycobacterium tuberculosis isolate 2 incubated for 7 days by MTT-based broth microdilution assay; settings: isolate 2, 168 h; method in brief: as §1
[3] = system: Mycobacterium tuberculosis; assay: Antimycobacterial activity against patient derived INH/RIF resistance Mycobacterium tuberculosis isolate 1 incubated for 7 days by MTT-based broth microdilution assay; settings: isolate 1, 168 h; method in brief: as §1

Compound	MIC90 [1] [µg/mL]	MIC90 [2] [µg/mL]	MIC90 [3] [µg/mL]
Cc1ccc(Nc2nc(-c3cc(C(=O)Nc4ccccc4)no3)cs2)cc1	2 (≈ 5.31 µM)	1 (≈ 2.66 µM)	2 (≈ 5.31 µM)
Cc1ccc(Nc2nc(-c3cc(C(=O)Nc4ccccn4)no3)cs2)cc1	2 (≈ 5.3 µM)	1 (≈ 2.65 µM)	2 (≈ 5.3 µM)
